ChEMBL document CHEMBL1124123, “Graphics computer-aided receptor mapping as a predictive tool for drug design: development of potent, selective, and stereospecific ligands for the 5-HT1A receptor” (J Med Chem, 1988)

Experiments:
[1] = molecular target: T1, Serotonin 2 (5-HT2) receptor (Rattus norvegicus, UniProt P30994+P08909+P14842); experiment: (§1) Binding affinity towards 5-hydroxytryptamine 2 receptor in rat frontal cortex using [3H]ketanserin as radioligand
[2] = molecular target: T2, 5-hydroxytryptamine receptor 1A (Rattus norvegicus, UniProt P19327); experiment: Binding affinity towards 5-hydroxytryptamine 1A receptor in rat frontal cortex using [3H]8-OH-DPAT as a radioligand; type: tissue-based
T2 sequence (P19327 whole entry): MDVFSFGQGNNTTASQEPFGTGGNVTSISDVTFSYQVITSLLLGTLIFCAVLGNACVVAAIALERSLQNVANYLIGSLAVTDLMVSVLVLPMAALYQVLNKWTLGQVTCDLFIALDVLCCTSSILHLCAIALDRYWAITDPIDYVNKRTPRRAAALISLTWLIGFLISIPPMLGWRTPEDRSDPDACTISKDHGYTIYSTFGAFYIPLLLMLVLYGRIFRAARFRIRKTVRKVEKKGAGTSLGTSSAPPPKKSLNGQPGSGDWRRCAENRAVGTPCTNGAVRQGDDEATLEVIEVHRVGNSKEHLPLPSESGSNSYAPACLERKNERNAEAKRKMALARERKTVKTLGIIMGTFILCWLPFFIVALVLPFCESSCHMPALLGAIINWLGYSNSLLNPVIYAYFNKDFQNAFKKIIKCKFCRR

[3] = molecular target: T3, 5-hydroxytryptamine receptor 1B (Rattus norvegicus, UniProt P28564); experiment: Binding affinity towards 5-HT1B receptor in rat brain membrane using [3H]8-OH-DPAT as a selective ligand.; type: cell membranes
T3 sequence (P28564 whole entry): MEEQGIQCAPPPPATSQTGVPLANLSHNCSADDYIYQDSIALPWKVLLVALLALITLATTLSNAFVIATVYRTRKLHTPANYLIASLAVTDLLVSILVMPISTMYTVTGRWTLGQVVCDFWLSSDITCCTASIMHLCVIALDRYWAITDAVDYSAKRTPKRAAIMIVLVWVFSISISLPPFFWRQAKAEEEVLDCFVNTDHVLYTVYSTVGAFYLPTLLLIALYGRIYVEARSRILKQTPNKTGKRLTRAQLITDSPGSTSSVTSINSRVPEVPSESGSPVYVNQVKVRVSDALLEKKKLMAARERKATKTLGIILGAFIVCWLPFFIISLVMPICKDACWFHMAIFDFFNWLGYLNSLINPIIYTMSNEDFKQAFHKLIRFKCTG

[4] = molecular target: T1, Serotonin 2 (5-HT2) receptor; experiment: as §1; type: tissue-based
Method in brief: (§2)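 5-HT2 sites in rat brain were labelled with [3H]ketanserin in a radioligand receptor binding assay.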

[5] = molecular target: T3, 5-hydroxytryptamine receptor 1B; experiment: Binding affinity against 5-HT1B receptor in rat frontal cortex using [3H]-5-HT in presence of 0.1 uM […]; type: tissue-based
[6] = molecular target: T2, 5-hydroxytryptamine receptor 1A; experiment: Binding affinity towards 5-hydroxytryptamine 1A receptor in rat brain membrane using [3H]8-OH-DPAT as a selective ligand.; type: cell membranes
[7] = molecular target: T4, Adrenergic receptor alpha-1 (Rattus norvegicus, UniProt P15823+P23944+P43140); experiment: Binding affinity against alpha-1 adrenergic receptor in rat brain membrane using […] as a selective ligand.; type: cell membranes
T4 sequence (P15823 whole entry): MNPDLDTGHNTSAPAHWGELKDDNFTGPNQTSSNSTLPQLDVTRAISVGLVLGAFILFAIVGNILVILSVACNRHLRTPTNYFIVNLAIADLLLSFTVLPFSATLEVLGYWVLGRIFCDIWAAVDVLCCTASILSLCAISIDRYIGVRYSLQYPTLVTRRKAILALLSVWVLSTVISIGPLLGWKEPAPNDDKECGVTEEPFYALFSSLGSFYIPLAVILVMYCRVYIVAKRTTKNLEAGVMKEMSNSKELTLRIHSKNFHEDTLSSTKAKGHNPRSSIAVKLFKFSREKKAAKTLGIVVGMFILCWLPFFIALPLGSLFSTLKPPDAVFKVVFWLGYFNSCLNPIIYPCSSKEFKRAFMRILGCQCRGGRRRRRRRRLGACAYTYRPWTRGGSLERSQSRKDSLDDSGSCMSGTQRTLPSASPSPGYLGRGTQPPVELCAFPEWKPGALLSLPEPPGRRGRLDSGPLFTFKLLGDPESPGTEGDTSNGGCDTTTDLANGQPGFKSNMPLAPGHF
T4 sequence (P23944 whole entry): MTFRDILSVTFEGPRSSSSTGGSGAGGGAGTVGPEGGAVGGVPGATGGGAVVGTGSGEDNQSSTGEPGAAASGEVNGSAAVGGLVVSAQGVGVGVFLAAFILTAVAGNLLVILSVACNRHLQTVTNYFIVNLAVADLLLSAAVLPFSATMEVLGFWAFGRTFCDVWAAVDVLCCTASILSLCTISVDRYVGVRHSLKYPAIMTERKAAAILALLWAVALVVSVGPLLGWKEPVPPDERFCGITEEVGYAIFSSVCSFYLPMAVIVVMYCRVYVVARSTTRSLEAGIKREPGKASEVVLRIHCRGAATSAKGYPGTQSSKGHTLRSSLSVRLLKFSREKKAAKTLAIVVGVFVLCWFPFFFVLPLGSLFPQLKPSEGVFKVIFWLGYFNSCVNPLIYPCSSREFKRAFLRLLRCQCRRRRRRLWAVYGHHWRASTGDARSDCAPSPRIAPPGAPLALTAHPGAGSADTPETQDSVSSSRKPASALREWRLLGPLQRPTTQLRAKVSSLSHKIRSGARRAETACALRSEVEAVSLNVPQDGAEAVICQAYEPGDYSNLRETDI
T4 sequence (P43140 whole entry): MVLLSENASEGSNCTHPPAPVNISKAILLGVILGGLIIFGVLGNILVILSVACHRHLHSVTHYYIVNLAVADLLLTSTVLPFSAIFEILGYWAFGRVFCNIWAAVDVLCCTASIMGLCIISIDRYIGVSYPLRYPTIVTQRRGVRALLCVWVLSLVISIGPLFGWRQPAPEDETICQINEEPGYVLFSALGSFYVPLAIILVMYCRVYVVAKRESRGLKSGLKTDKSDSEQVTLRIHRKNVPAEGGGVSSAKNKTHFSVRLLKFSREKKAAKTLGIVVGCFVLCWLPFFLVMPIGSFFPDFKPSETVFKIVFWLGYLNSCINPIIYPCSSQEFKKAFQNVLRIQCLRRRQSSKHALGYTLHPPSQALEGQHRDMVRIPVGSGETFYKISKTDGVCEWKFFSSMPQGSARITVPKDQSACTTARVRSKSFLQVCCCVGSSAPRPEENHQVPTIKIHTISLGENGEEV
Method in brief: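 Alpha1-adrenergic binding in rat brain, using [3H]prazosin as the radioligand.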

[8] = molecular target: T1, Serotonin 2 (5-HT2) receptor; experiment: Binding affinity towards 5-hydroxytryptamine 2 receptor in rat brain membrane using […] as a selective ligand.; type: cell membranes; method in brief: as §2
[9] = molecular target: T5, Adrenergic receptor alpha-2 (Rattus norvegicus, UniProt P22086+P19328+P22909); experiment: Binding affinity against alpha-2 adrenergic receptor in rat brain membrane using […] as a selective ligand.; type: cell membranes
T5 sequence (P22086 whole entry): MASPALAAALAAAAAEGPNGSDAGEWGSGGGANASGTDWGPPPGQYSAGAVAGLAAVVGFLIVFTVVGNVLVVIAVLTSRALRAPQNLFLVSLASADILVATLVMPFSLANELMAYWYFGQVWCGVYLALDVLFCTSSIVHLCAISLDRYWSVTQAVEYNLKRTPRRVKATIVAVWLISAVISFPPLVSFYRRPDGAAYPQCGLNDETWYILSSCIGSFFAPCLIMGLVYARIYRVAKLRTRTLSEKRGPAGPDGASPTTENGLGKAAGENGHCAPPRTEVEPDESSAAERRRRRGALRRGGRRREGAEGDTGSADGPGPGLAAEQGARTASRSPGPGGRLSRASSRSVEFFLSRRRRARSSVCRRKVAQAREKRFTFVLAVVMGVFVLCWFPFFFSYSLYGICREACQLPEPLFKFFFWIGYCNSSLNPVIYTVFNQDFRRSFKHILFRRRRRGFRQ
T5 sequence (P19328 whole entry): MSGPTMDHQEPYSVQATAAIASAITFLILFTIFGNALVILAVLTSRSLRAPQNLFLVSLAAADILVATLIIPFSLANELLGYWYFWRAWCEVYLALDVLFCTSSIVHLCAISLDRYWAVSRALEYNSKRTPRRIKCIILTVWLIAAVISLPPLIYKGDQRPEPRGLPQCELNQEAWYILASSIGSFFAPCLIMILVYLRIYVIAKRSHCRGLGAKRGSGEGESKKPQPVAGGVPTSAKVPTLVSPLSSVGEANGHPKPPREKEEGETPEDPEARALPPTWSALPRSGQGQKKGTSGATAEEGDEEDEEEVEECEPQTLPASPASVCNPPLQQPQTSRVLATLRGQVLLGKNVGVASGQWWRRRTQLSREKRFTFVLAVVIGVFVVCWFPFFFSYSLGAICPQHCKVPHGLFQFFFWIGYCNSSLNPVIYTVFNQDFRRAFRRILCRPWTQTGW
T5 sequence (P22909 whole entry): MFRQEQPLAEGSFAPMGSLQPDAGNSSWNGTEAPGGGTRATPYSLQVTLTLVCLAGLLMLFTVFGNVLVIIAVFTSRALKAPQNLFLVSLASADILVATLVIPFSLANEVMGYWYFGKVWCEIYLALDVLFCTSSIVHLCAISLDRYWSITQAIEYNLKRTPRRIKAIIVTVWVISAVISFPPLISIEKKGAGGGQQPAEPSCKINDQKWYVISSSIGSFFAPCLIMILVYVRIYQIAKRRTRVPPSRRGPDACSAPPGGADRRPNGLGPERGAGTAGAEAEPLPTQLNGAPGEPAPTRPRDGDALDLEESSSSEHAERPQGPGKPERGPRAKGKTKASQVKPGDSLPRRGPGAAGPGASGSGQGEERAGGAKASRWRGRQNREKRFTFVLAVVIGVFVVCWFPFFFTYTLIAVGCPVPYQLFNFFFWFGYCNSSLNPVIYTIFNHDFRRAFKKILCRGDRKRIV
Method in brief: (§3)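 Alpha2-adrenergic sites in rat brain were labelled with [3H]clonidine for radioligand binding.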

D(2) dopamine receptor [10] = molecular target: T6, D(2) dopamine receptor (Rattus norvegicus, UniProt P61169); experiment: Binding affinity against Dopamine receptor D2 in rat brain membrane using [3H]domperidone as radioligand.
T6 sequence (P61169 whole entry): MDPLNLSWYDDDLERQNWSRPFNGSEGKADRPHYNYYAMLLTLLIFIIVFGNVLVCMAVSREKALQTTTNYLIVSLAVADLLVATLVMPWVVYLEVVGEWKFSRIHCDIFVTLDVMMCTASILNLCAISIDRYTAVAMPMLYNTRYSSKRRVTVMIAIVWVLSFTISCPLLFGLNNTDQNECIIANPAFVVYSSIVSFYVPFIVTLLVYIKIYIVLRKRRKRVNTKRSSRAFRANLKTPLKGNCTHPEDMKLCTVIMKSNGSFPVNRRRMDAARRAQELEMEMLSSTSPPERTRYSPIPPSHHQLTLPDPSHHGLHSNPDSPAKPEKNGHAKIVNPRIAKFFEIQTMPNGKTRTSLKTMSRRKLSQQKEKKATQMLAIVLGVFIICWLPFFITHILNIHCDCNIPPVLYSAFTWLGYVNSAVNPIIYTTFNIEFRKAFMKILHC

[11] = molecular target: T3, 5-hydroxytryptamine receptor 1B; experiment: Binding affinity against 5-HT1B receptor in rat brain membrane using [3H]-5-HT in the presence of 8-OH-DPAT.
D(2) dopamine receptor [12] = molecular target: T6, D(2) dopamine receptor; experiment: Binding affinity against Dopamine receptor D2 in rat brain membrane using [3H]-8-OH-DPAT as a selective ligand.; type: cell membranes; conditions: in the assay text read “[3H]domperidone as radioligand” for “[3H]-8-OH-DPAT as a selective ligand”
Method in brief: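 D2 receptor binding in rat brain, using [3H]domperidone as the radioligand.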

[13] = molecular target: T5, Adrenergic receptor alpha-2; experiment: Binding affinity against alpha-2 adrenergic receptor in rat brain membrane using […].; type: cell membranes; method in brief: as §3

| SMILES | IC50 [2] [µM] | Log IC50 [7] | Log IC50 [8] | Log IC50 [9] | IC50 [11] [µM] | IC50 (D(2) dopamine receptor [12]) [µM] | IC50 [6] [µM] | other results |
| --- | --- | --- | --- | --- | --- | --- | --- | --- |
| CCCN(CCC)C1CCc2cccc(O)c2C1 (stereo unspecified) [8-OH-DPAT] | – | – | – | – | – | – | – | Log IC50 [1]: -5 |
| CSc1ccc2c(c1)[C@@H](N1CCN(C)CC1)Cc1ccccc1S2 | 0.0955 | – | – | – | – | – | – | IC50 [3]: 0.182 µM; Log IC50 [4]: -8.2 |
| O=C(CCCN1CCC2(CC1)C(=O)NCN2c1ccccc1)c1ccc(F)cc1 [SPIPERONE] | – | – | – | – | – | – | 0.123 | IC50 [5]: 1 µM |
| O=C1CC2(CCCC2)CC(=O)N1CCCCNCC1COc2ccccc2O1 (stereo unspecified) | 0.000794 | -7.8 | -6.2 | -6.4 | 0.631 | 0.158 | – | – |
| O=C1CC2(CCCC2)CC(=O)N1CCCCNC[C@@H]1COc2ccccc2O1 | – | -7.2 | -6.1 | – | 5.01 | 2.51 | 0.02 | Log IC50 [13]: -6.2 |
| CSc1ccc2c(c1)[C@H](N1CCN(C)CC1)Cc1ccccc1S2 | – | – | – | – | – | – | 0.851 | IC50 [5]: 3.24 µM; Log IC50 [1]: -8.25 |

More lines, main results first:

| IC50 [2] [µM] | Log IC50 [7] | Log IC50 [8] | Log IC50 [9] | IC50 [11] [µM] | IC50 (D(2) dopamine receptor [12]) [µM] | SMILES | IC50 [6] [µM] | other results |
| --- | --- | --- | --- | --- | --- | --- | --- | --- |
| – | -5.3 | – | – | – | – | O=C1CC2(CCCC2)CC(=O)N1CCCCNCC1COc2cc3ccccc3cc2O1 (stereo unspecified) | 0.316 | – |
| 0.794 | -5.2 | -5.9 | < -5 | 3.16 | – | O=C1CC2(CCCC2)CC(=O)N1CCCCNCC1COc2c(ccc3ccccc23)O1 (stereo unspecified) | – | IC50 (D(2) dopamine receptor [10]): 0.316 µM |
| 0.00501 | -6.1 | -6.8 | < -5 | 0.398 | 0.158 | O=C1CC2(CCCC2)CC(=O)N1CCCCNCC1COc2ccc3ccccc3c2O1 (stereo unspecified) | – | – |
| 0.000631 | -8 | -6.7 | -6.3 | 0.794 | 0.0794 | O=C1CC2(CCCC2)CC(=O)N1CCCCNC[C@H]1COc2ccccc2O1 | – | – |
